The list is not random: actives were taken first. Their share in the collection is about 3.5%.
RGS4 block = RGS4 inhibitors, primary screen, cell-based, HEK293 M3R inducible RGS4, calcium flux; Regulator of G-protein signaling 4 (Homo sapiens), P49798; Fluo-4 calcium flux; stronger effect = higher value; triggered by carbachol at its EC20; B-score at 10 µM; actives 0.45% (n = 310,000); AID 463165, 2010;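 active = B-score, a plate-corrected calcium signal, over three deviations above library mean, with baseline fluorescence within five deviations of library mean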;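 note: RGS4 expression induced by doxycycline in cells with stable M3 receptor; B-score is computed from the integrated fluorescence ratio over baseline after carbachol; higher B-score means a larger calcium signal and so more RGS4 inhibition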
Target sequence (P49798 whole entry, looked up): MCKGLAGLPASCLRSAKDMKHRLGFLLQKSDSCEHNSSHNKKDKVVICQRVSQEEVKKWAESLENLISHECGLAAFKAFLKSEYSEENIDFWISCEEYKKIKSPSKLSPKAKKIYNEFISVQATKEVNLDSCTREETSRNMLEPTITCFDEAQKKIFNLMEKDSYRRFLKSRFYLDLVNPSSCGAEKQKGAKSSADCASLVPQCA
RGS4 pot = RGS4 potentiators or activators, primary screen, cell-based, HEK293 M3R inducible RGS4, calcium flux; carbachol calcium flux Fluo4; stronger effect = lower value; B-score at 10 µM; actives 0.92% (n = 310,000);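 active = B-score of the integrated calcium signal more than 4 SD below the library mean, with starting fluorescence not abnormally high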;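 note: negative B-score means reduced calcium response which marks RGS4 activation or potentiation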
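System: HEK293 FlpIn-TREx cells, stable M3R, doxycycline-inducible RGS4. Timing: overnight RGS4 induction, 30 min dye load 37 °C, 20 min compound RT. Also added: carbachol, ECmax concentration. Measured by: Fluo4 fluorescence kinetic imaging of calcium. Evaluation: integrated calcium ratio converted to B score.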
MrgX1 agonist = agonists of human MrgX1 receptor, primary screen, HEK293 cells, Fluo-4 calcium flux; Mas-related G-protein coupled receptor member X1 (Homo sapiens), Q96LB2; Fluo-4 calcium fluorescence, agonist mode; stronger effect = higher value; B-score at 10 µM; actives 0.44% (n = 310,000); AID 588627, 2011;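 active = calcium response B-score plate-corrected fluorescence ratio at least 3 library SD, with starting fluorescence B-score inside 5 SD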
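System: HEK293 cells stably expressing human MrgX1 receptor; Dosing: test compound in the initial addition of three; Schedule: overnight plating, then 30 min 37 °C plus 30 min room-temperature dye loading; Detection: kinetic calcium dye fluorescence, Fluo-4 NW; Controls: per-plate positive and negative controls for Z′ factor.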
MrgX1 PAM = positive allosteric modulators of MrgX1, primary screen, HEK293 cells, Fluo-4 calcium flux. Mas-related G-protein coupled receptor member X1 (Homo sapiens), Q96LB2. FDSS; stronger effect = higher value. B-score at 10 µM. actives 0.63% (n = 310,000). AID 588675, 2011;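 active = plate-corrected calcium response at least 3 library SD above typical, normal starting fluorescence, not activating the receptor alone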;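 note: compound read alongside a low EC10 to EC30 dose of BAM8-22 agonist; peak minus trough fluorescence over baseline measured at the second addition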
MrgX1 antagonist = antagonists of human MrgX1 receptor, primary screen, HEK293 cells, Fluo-4 calcium flux; actives 1.3% (n = 310,000); Mas-related G-protein coupled receptor member X1 (Homo sapiens), Q96LB2; B-score at 10 µM; BAM8-22 antagonism; stronger effect = lower value;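 active = calcium-response B-score plate-corrected more than 3 library SD below zero, starting fluorescence within 5 deviations, no agonist response on first addition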;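 note: peak minus trough fluorescence over baseline after final BAM8-22 challenge near maximal dose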
RGS4 block valid = enhanced carbachol calcium response, M3R/RGS4 cells, RGS4 inhibitor project, cell-based, validation screen, HEK293 M3R/RGS4, calcium flux; shares compounds with RGS4 block; carbachol calcium Fluo-4 fluorescence; carbachol added at its EC20; 0 = buffer wells, 100 = carbachol control; calcium response, % at 10 µM; actives 65% (n = 1,700); AID 492999, 2010;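 active = duplicate-averaged calcium response above the buffer-only control mean plus 5 SD of those controls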;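 note: integrated fluorescence ratio F max minus min over baseline F0; higher response in RGS4-induced cells means RGS4 inhibition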
RGS4 uninduced = carbachol calcium response in non-induced M3R cells, confirmation, counter-screen for RGS4 inhibitor project, cell-based, HEK293 M3R. actives 20% (n = 1,900). activity (percent), % at 10 µM. carbachol calcium Fluo-4; submaximal (EC20) carbachol stimulus; buffer wells 0%, carbachol control wells 100%. AID 493000, 2010. shares compounds with RGS4 block; call rule not given here;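 note: RGS4 induction absent so cells express M3R without RGS4; higher means more calcium signal and flags a non-specific hit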
RGS4 inh ctr2 = signal in non-induced cells without carbachol, RGS4 inhibitor counter-screen. shares compounds with RGS4 block. HEK293 M3R/RGS4 non-induced, Fluo-4 calcium, no carbachol; normalised: buffer wells 0%, carbachol wells 100%. calcium response (agonist-mode artifact), % at 10 µM. actives 22% (n = 1,900). AID 493001;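 active = duplicate-averaged calcium rise in uninduced cells above buffer wells' mean plus 5 SD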
Active calls of the source: *.

`O=C(CCN1CCN(c2ccccc2)CC1)c1ccc(Br)cc1` gave RGS4 block 27*, RGS4 pot inactive, MrgX1 agonist inactive, MrgX1 PAM inactive, MrgX1 antagonist inactive, RGS4 block valid 16.0%*, RGS4 uninduced inactive and RGS4 inh ctr2 inactive.
`CN1C/C(=C/c2ccncc2)C(=O)/C(=C/c2ccncc2)C1` gave RGS4 block 20.6*, RGS4 pot inactive, MrgX1 agonist inactive, MrgX1 PAM inactive, MrgX1 antagonist inactive, RGS4 block valid 80.0%*, RGS4 uninduced inactive and RGS4 inh ctr2 inactive.
CN1CCN(c2cc(C(F)(F)F)nc3ccc(F)cc23)CC1 was read as RGS4 block inactive, RGS4 pot inactive, MrgX1 agonist inactive, MrgX1 PAM inactive and MrgX1 antagonist inactive.
O=CC1=C(c2ccccc2)Oc2ccccc2O1 was read as RGS4 block 10.2*, RGS4 pot inactive, MrgX1 agonist inactive, MrgX1 PAM inactive, MrgX1 antagonist inactive, RGS4 block valid 19.0%*, RGS4 uninduced 39.5%* and RGS4 inh ctr2 inactive.
Screening Cc1ccc2[nH]c(=O)c(C(c3nnnn3C(C)(C)C)N(Cc3ccco3)CC3CCCO3)cc2c1 (centres undefined) returned RGS4 block inactive, RGS4 pot inactive, MrgX1 agonist inactive, MrgX1 PAM inactive, MrgX1 antagonist inactive, RGS4 block valid inactive, RGS4 uninduced inactive and RGS4 inh ctr2 inactive.
`Cc1cccc(C(=O)NCCNc2nc3cc(C)c(C)cc3cc2C)c1` gave RGS4 block inactive, RGS4 pot inactive, MrgX1 agonist inactive, MrgX1 PAM inactive, MrgX1 antagonist inactive, RGS4 block valid inactive, RGS4 uninduced inactive and RGS4 inh ctr2 inactive.
`CCOC(=O)c1c(-c2ccc(C)o2)csc1NC(=O)CSc1nncs1` gave RGS4 block 12.6*, RGS4 pot inactive, MrgX1 agonist inactive, MrgX1 PAM inactive, MrgX1 antagonist inactive, RGS4 block valid 11.0%*, RGS4 uninduced inactive and RGS4 inh ctr2 inactive.
Screening COc1ccc(/C=C/C(=O)c2ccc([N+](=O)[O-])o2)cc1 returned RGS4 block 10.6*, RGS4 pot inactive, MrgX1 agonist inactive, MrgX1 PAM inactive, MrgX1 antagonist inactive, RGS4 block valid 25.0%*, RGS4 uninduced 32.0%* and RGS4 inh ctr2 inactive.
`CCCSc1ccc([C@H]2N[C@@](C)(C(=O)OC)[C@H]3C(=O)N(C)C(=O)[C@@H]23)cc1` gave RGS4 block inactive, RGS4 pot inactive, MrgX1 agonist inactive, MrgX1 PAM inactive and MrgX1 antagonist inactive.
Screening Cc1c(OCC(=O)N[C@@H](CSCc2ccccc2)C(=O)O)ccc2c3c(c(=O)oc12)CCC3 returned RGS4 block 4.9*, RGS4 pot inactive, RGS4 block valid inactive, RGS4 uninduced inactive and RGS4 inh ctr2 inactive.

Screens deposited in PubChem by Johns Hopkins Ion Channel Center.
